Test results taken from the array DNA melting data of Ke et al. (doi:10.1101/2024.01.08.574731).

Experiments:
[1] = melting temperature; fluorescence melt of hairpins on a sequencing array, two-state fit, raised by 9.35 °C to match UV melts; conditions: sodium 0.088 M
How it was run: (§1)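 Two-state fits, bootstrapped, provided melting temperature and folding enthalpy from Cy3 fluorescence normalised to pre-quench Cy3 and to control constructs. Library hairpins with annealed Cy3 and quencher oligos were imaged on a sequenced MiSeq flow cell in 50 mM Na-HEPES pH 8.0, 25 mM NaCl, at 2.5 °C intervals up to 60 °C. Four replicates were combined with inverse-variance weighting. A 9.35 °C upward shift was applied to fitted temperatures to match UV melts.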

[2] = folding enthalpy; higher = less favourable; fluorescence melt of hairpins on a sequencing array, two-state fit; conditions: sodium 0.088 M
How it was run: as §1

Row | Sequence | Tm [1] [°C] | folding enthalpy [2] [kcal/mol]
1 | GATCGAGCCTCGATC ((((((...)))))) | 52.8 | -34.9
2 | GCAGTAGGAAACTACTGC (((((((....))))))) | 64.6 | -54
3 | TTTCGGAAACGAAA (((((....))))) | 40.6 | -18.3
4 | GCACTGCGAAAGCAAAGC ((..(((....)))..)) | 37.1 | -13.2
5 | GGTAATGAAAATTACC ((((((....)))))) | 48.4 | -32.4
6 | GTAAAACCGAAAGGTTAC (((..(((....)))))) | 31 | -14.9
7 | GAGTCGCGAAAGCGCCTC (((.(((....))).))) | 54.8 | -23.7
8 | GCAGGTGGAAACGCTTGC (((.(.(....).).))) | 46.6 | -23
9 | GTTAGACGAAAGTCGAAC (((.(((....))).))) | 52.4 | -23.5
10 | GATCCTCGCAAGGATC ((((((....)))))) | 54.8 | -32.6
11 | GCGGCCTACCGC ((((....)))) | 55.8 | -29.4
12 | GCAACCGAAAGGTTGTGC ((((((....)))..))) | 65.7 | -20.5
13 | CGAGTGCGGAAACGCTCG (((..(((....)))))) | 47.7 | -21.6
14 | GCGGATTCCGC ((((...)))) | 54.3 | -24.9
15 | GATCCGAAAGGATC (((((....))))) | 66.8 | -29.5
16 | GCCCGATCGAAAGATGGC (((..(((....)))))) | 40.2 | -23.6
17 | GTTCCCGGAAACAGGAAC (((((.(....).))))) | 39.5 | -32.5
18 | CGGCCACGGAAACGTCCG (((..(((....)))))) | 33.6 | -10.4
19 | GAAAGCGAAAGCTGCTTC ((((((....)))..))) | 42.9 | -19.4
20 | GATCTGTTCGCAGATC ((((((....)))))) | 53.4 | -47.6
21 | GTGGCCGGAAACAGCCAC (((((.(....).))))) | 54.5 | -47.6
22 | GATCTTTCGTAAGATC ((((((....)))))) | 44.4 | -30.6
23 | GGACTTCGAAAGAACTCC (((.(((....))).))) | 29.6 | -13.2
24 | GATCTATTAATAGATC ((((((....)))))) | 45.2 | -37.8

Row | Sequence | Tm [1] [°C] | folding enthalpy [2] [kcal/mol]
25 | GCCAGGCGAAAGCCCTGC ((..(((....)))..)) | 45.1 | -12.4
26 | GGTACAGGAAACTGTATC (.(((((....))))).) | 43.4 | -28.6
27 | GGACGTGCGAAAGCATCC (((..(((....)))))) | 30.6 | -9.73
28 | GATCGTGGTCACGATC ((((((....)))))) | 57.7 | -41.9
29 | GACCTTGAAAAAGGTC ((((((....)))))) | 56.8 | -33.4
30 | GACGTCGGAAACGACGCC (.(((((....))))).) | 50.7 | -11.6
31 | GGGCCCGGAAACGAGCCC ((((.((....)).)))) | 57.5 | -47.5
32 | GATCCATCCGTGGATC ((((((....)))))) | 52.9 | -46.6
33 | CGTGCCGGAAACGGGACG (((.(((....))).))) | 62.9 | -37.6
34 | GACATGGGAAACCATGTC (((((((....))))))) | 61.3 | -42.8
35 | GATCGGTACTCCGATC ((((((....)))))) | 59.3 | -38.3
36 | GCGGTCGAAAGACCCCGC ((((((....)))..))) | 47.5 | -14.9
37 | GTCAGAGCGAAAGCTGAC (((..(((....)))))) | 49.3 | -26.4
38 | GATCGGAAGCCGATC ((((((...)))))) | 55 | -34.7
39 | GTTGGCGGAAACGTCAGC (.((.((....)).)).) | 42.3 | -21.6
40 | GTAAATGGAAACATTTGC (.(((((....))))).) | 38.6 | -28.9
41 | CGTACGGAAACGTCACG ((((((....))).))) | 38.4 | -22.6
42 | GTTGGAGGAAACTCCAGC (.(((((....))))).) | 47.6 | -21.1
43 | GGACGCTCGAAAGAGTCC (((..(((....)))))) | 46.5 | -22.1
44 | GATCTCTTTAGAGATC ((((((....)))))) | 61.8 | -44.9
45 | GCCACCGAAAGGTCGGGC ((((((....)))..))) | 48 | -25.6
46 | GATGTAGGAAACTACATC (((((((....))))))) | 54.6 | -40.4
47 | GATCTCCGCGGAGATC ((((((....)))))) | 60.9 | -50.1
48 | GCGTGAGGAAACTCGTGC ((..(((....)))..)) | 38.9 | -28.7

Row | Sequence | Tm [1] [°C] | folding enthalpy [2] [kcal/mol]
49 | GATCTAACGTTAGATC ((((((....)))))) | 48.3 | -47
50 | GTGCCCGAAAGGGAGCAC ((((((....)))..))) | 55.6 | -25.2
51 | GCCGAGCGAAAGCTCCGC ((.((((....)))).)) | 55.7 | -18
52 | GACTCCGAAAGGATGTC ((((((....))).))) | 51 | -30.7
53 | GATCAGATCTCTGATC ((((((....)))))) | 50.7 | -40
54 | GATCCCCAACGGGATC ((((((....)))))) | 57.2 | -29.7
55 | GATCCAAGCGTGGATC ((((((....)))))) | 50.6 | -35.7
56 | GCTAGCGAAAGCTAGAGC ((((((....)))..))) | 55 | -13.2
57 | GATCTCATGTGAGATC ((((((....)))))) | 52.9 | -36.2
58 | GATGGGGAAACCCATC ((((((....)))))) | 57.8 | -34.2
59 | GATCCCAAAAGGGATC ((((((....)))))) | 59.3 | -27.9
60 | GATCTAGAGTAGATC ((((((...)))))) | 34.8 | -28.1
61 | GAATTGGGAAACCAATCC (.(((((....))))).) | 29.8 | -14.6
62 | GATCCTACGAGGATC ((((((...)))))) | 53.4 | -29.5
63 | GCGCTCGAAAGAGTTCGC ((((((....)))..))) | 43.8 | -22.1
64 | GCGAGGCATCGC ((((....)))) | 57.4 | -26.3
65 | GAAGCTGGAAACGGTTTC (((.(.(....).).))) | 26 | -10.3
66 | GCTGCAGGAAACCGCAGC (((((.(....).))))) | 57.8 | -32.9
67 | GGTCGCGAAAGCGATACC ((((((....)))..))) | 47.7 | -11.3
68 | GCTAACGAAAGTTAGC ((((((....)))))) | 66.8 | -35.1
69 | GAGAGACGAAAGTCCTC (((.(((....)))))) | 46.9 | -17.9
70 | GGGAGTCGAAAGACCCC (((.(((....)))))) | 56.7 | -32.7
71 | GATCATCTGGATGATC ((((((....)))))) | 53 | -44.9
72 | GCACCCCCGAAAGGGTGC (((..(((....)))))) | 66.6 | -30.6

Row | Sequence | Tm [1] [°C] | folding enthalpy [2] [kcal/mol]
73 | GGTCCAGGAAACTAGACC ((((.((....)).)))) | 35.7 | -29.7
74 | GCAGAAGCGAAAGCTTGC (((..(((....)))))) | 47.2 | -16.2
75 | CGACCGGAAACGGCTCG ((((((....))).))) | 48.2 | -28.8
76 | GTCGTGCCGAAAGGCGAC (((..(((....)))))) | 44.6 | -13.9
77 | GCCAATCCGAAAGGAGGC (((..(((....)))))) | 47 | -22.2
78 | GATGTGGGAAACCACACC (.(((((....))))).) | 39 | -14.1
79 | GCGAGAGCTCGC ((((....)))) | 52.5 | -12.8
80 | GATCCCCGGAGGGATC ((((((....)))))) | 59.5 | -19.2
81 | GTGAACGCGAAAGCGCAC (((..(((....)))))) | 42.3 | -14.8
82 | GCGTGTACGAAAGTACGC (((..(((....)))))) | 53.1 | -15
83 | GTTCACGAAAGTGAAC ((((((....)))))) | 68.4 | -34.7
84 | GCCAAGCGAAAGCTATGC ((..(((....)))..)) | 33.9 | -13.2
85 | GAGCGTGGAAACGTGCTC ((((..(....)..)))) | 47.6 | -19.3
86 | GATCCATTCTTGGATC ((((((....)))))) | 54 | -42.1
87 | GGAGACGAAAGTCCGTCC ((((((....)))..))) | 32.5 | -12.4
88 | GATCCGGCTACGGATC ((((((....)))))) | 67.8 | -40.2
89 | GCGCTACGAAAGTACCGC (((.(((....))).))) | 48.5 | -36.1
90 | GATCCAATTTTGGATC ((((((....)))))) | 54 | -40.2
91 | GATCCCCCGGGGATC ((((((...)))))) | 64.8 | -31.5
92 | GTGCCGGGAAACCGGTAC ((.((((....)))).)) | 57.2 | -30.3
93 | GATCCTTAATAGGATC ((((((....)))))) | 50.1 | -39.1
